This is a sample that favours compounds with a hit; in the whole collection about 4.6% have one here.
CHO parental Ca: counter-screen for OX1R antagonists: effect in parental CHO cells | parental CHO-K1, ATP-induced calcium, Fluo-8 fluorescence | AID 463079 | inhibition, % at 5.6 µM | actives 0.63% (n = 330,000);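 active = inhibition above that plate's mean sample inhibition plus 3 SD, cut at about 26% in these data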;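 note: 0% = ATP-challenged DMSO wells and 100% = DMSO wells without ATP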
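Assay system: parental CHO cells; Read-out basis: percent inhibition of ATP-evoked calcium rise, normalized to controls; Benchmarks: ATP and no-ATP DMSO wells; Compound dosing: single nominal dose of 5.6 µM per compound; Signal: Fluo-8 calcium dye fluorescence; Also added: ATP as calcium-mobilizing challenge; Repeats: singlicate.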
GPR7 antagonist: antagonists of human GPR7 (neuropeptides B/W receptor 1); actives 1.1% (n = 290,000); P48145; inhibition, % at 4.4 µM; GPR7-expressing cells, fluorescence antagonist assay; in the data active = inhibition above about 16%, passing the limit was not always enough;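 note: cells stimulated with the agonist NPW; 0% = agonist with vehicle and 100% = vehicle without agonist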
Target sequence (P48145 whole entry, looked up): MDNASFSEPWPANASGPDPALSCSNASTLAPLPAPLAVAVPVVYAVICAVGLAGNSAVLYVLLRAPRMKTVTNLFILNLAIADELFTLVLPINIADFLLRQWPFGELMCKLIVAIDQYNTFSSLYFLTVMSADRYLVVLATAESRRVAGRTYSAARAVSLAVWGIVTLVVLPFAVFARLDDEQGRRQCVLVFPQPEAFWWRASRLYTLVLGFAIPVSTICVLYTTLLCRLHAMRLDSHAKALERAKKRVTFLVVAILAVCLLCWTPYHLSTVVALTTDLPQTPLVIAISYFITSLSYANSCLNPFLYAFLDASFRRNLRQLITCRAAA
OX1R antag-1: blocks the human orexin 1 receptor; OX1R-expressing cells, FRET antagonist read-out; inhibition, % at 6.6 µM; actives 1.8% (n = 330,000); AID 485270; in the data active = inhibition mostly above about 38%, no sharp cut-off; inactive = mostly below about 40%;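 note: 0% = agonist challenge alone and 100% = reference antagonist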
OX1R antag-2: antagonists of human orexin 1 receptor | CHO/OX1R cells, Fluo-8 calcium fluorescence, orexin A | O43613 | actives 0.43% (n = 330,000) | AID 434989 | inhibition, % at 5 µM;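 active = inhibition above its plate's threshold, mean inhibition of all tested compounds on the plate plus 3 SD, cut at about 37% in these data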;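 note: 0% = orexin A challenge wells and 100% = SB-334867-A antagonist wells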
TAAR1 agonist: human TAAR1 agonism; Q96RJ0; CHO RD-HGA16 TAAR1, Fluo-8 calcium fluorescence; vehicle wells 0%, saturating PEA agonist 100%; activation, % at 3 µM; actives 0.99% (n = 360,000); AID 624467;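 active = activation above the mean activation of all test compounds in the run plus 3 SD, cut at about 38% in these data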
Target sequence (Q96RJ0 whole entry, looked up): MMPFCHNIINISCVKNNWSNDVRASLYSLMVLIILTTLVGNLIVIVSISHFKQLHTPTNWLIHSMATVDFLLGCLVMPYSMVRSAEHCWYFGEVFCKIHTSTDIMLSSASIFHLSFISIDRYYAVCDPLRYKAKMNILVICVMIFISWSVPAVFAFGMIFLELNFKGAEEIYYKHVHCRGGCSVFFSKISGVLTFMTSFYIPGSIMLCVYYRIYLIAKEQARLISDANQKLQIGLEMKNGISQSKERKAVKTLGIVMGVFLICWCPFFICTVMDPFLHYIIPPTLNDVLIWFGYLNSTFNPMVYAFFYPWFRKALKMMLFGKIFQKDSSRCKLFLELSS
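Assay system: CHO-derived RD-HGA16 cells with stable Gα16 and human TAAR1; timing: 17-24 h seeding, 75 min 37 °C dye, 30 min RT; read-out: % activation from peak over basal fluorescence ratio, DMSO-to-PEA scaled; measured by: kinetic Fluo-8 calcium fluorescence; benchmarks: low control DMSO, high control PEA (EC100); doses: 3 µM single concentration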
TAAR1 antagonist: human TAAR1 antagonism; AID 624466; inhibition, % at 3 µM; CHO RD-HGA16 TAAR1, Fluo-8 calcium fluorescence, antagonist; actives 1.5% (n = 360,000); Q96RJ0;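 active = inhibition above a per-plate cutoff, the mean inhibition of test compounds on that plate plus 3 SD, cut at about 49% in these data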;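 note: 0% = DMSO plus EC80 beta-PEA response and 100% = DMSO alone without agonist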
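Test system: CHO RD-HGA16 cells bearing hTAAR1 | Reagent: β-PEA, EC80 | Compound dosing: 3 µM, single point | Schedule: Dye loading 75 min at 37 °C, then 30 min room temperature | Signal: Calcium fluorescence with Fluo-8 | Evaluation: Percent inhibition of PEA-evoked calcium signal, max/basal emission ratio | Control set: DMSO-only wells and EC80 β-PEA-stimulated wells | Repeats: Singlicate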
Numbers without * were called inactive; / = not tested or not shown.

SMILES | CHO parental Ca | GPR7 antagonist | OX1R antag-1 | OX1R antag-2 | TAAR1 agonist | TAAR1 antagonist
O=C(Nc1ccccc1C(=O)NCC1CC1)c1cccs1 | / | / | / | / | -1 | -13
O=C1C=C(O)CC(c2ccc(Cl)c(Cl)c2)C1 (stereo not given) | -15 | -4 | 27 | -6 | 1 | 1
COc1ccccc1CNC(=O)C1CCC(=O)N(CCCc2ccccc2)C1 (stereo not given) | -27 | -12 | -1 | -15 | 3 | -14
COc1ccc(C(=O)C(=O)N2CCN(S(=O)(=O)c3cccc4c(N(C)C)cccc34)CC2)cc1OC | / | / | / | / | 1 | 21
CCc1nnc(N/N=C/c2c(C)[nH]c3ccccc23)n1N | 12 | -10 | 68* | 3 | 1 | -10
Cc1noc(/C=C/c2ccccc2F)c1S(=O)(=O)N1CCC(C(=O)N2CCN(C)CC2)CC1 | -11 | 2 | 3 | -16 | 4 | -7
COc1ccc(S(=O)(=O)N2CCCC(C(=O)NCC3CCCO3)C2)cc1OC (stereo not given) | 5 | -12 | 17 | -6 | 2 | -2
COc1ccc(C(=O)NNC(=O)CSc2nnc(COc3ccccc3)n2C)cc1 | -5 | -13 | 3 | -2 | 14 | -13
CCN(CC(=O)NCc1cccs1)C(=O)c1ccc([N+](=O)[O-])o1 | -5 | / | 64* | -17 | 1 | -13
O=C(Cc1cccs1)N/N=C\c1ccc([N+](=O)[O-])s1 | -12 | 1 | 47 | -14 | 14 | -3
CC(=O)Nc1ccc(/C=C(\C#N)C(=O)NC2CCCCC2C)cc1 (stereo not given) | -5 | 20* | 22 | -25 | 6 | 6
CCN(CC)C(=O)c1cccc(-c2csc(C(C)(O)c3ccccc3)n2)c1 (stereo not given) | / | / | / | / | 9 | 30
CN1CCN(CCCNC(=O)c2ccc(/C=C3/Sc4ccccc4N(Cc4cccc(Cl)c4)C3=O)cc2)CC1 | / | -7 | / | / | 36 | 57*
Cc1ccc(-c2nc3ccc(Br)cn3c2Cc2cccc(F)c2)cc1 | / | / | / | / | -1 | 18
CCN1/C(=C\C=C(C(C)=O)C(C)=O)Sc2ccccc21 | -7 | -6 | 73 | 3 | 27 | 10
COc1ccc(CCNC(=O)C(=O)NCC2OCCCN2S(=O)(=O)c2cc(C)ccc2C)cc1 (stereo not given) | -30 | -19 | 29 | -29 | 5 | -4
Cc1cc(C)c(OCC(=O)Nc2ccccc2N2CCCCC2)c(C)c1 | -29 | / | 20 | -20 | 4 | -25
COc1ccc(NC(=O)Nc2nc(C(N)Cc3ccc(C(F)(F)F)cc3)cs2)cc1 (stereo not given) | / | / | / | / | 40* | 50*
Cc1ccc(Cc2nnc(SCC(=O)Nc3ccccc3Cl)[nH]c2=O)cc1 | 1 | / | 25 | -4 | 1 | -10
COCCCNc1nc2ccccc2nc1NS(=O)(=O)c1ccccc1 | 9 | 14 | 16 | -4 | 8 | -23
CC(C)c1ccc(CNC(=O)C(=O)Nc2nccs2)cc1 | 9 | -3 | 9 | -11 | 5 | 3
C[C@H](CO)N1C[C@H](C)[C@H](CN(C)C(=O)NC2CCCCC2)Oc2cc(-c3cccnc3)ccc2S1(=O)=O | / | / | / | / | 1 | 16
CC(c1ccco1)N(C(=O)c1ccccc1NS(=O)(=O)c1cccc([N+](=O)[O-])c1)c1ccccn1 (stereo not given) | 0 | -13 | 63* | -31 | / | /
Cc1ccc2nc(N(CCCN(C)C)C(=O)COc3ccc(Cl)cc3)sc2c1 | -2 | -7 | 1 | -12 | 45* | 10
NS(=O)(=O)c1ccc(N/N=C/c2ccccn2)c([N+](=O)[O-])c1 | -3 | -11 | 46* | -12 | 0 | 10
SMILES | CHO parental Ca | GPR7 antagonist | OX1R antag-1 | OX1R antag-2 | TAAR1 agonist | TAAR1 antagonist
O=[N+]([O-])c1ccc(C2=CSC3=NCCN23)cc1 | 6 | / | 47* | 0 | 0 | -13
C[C@@H]1CN([C@H](C)CO)S(=O)(=O)c2ccc(Br)cc2O[C@H]1CN(C)CC1CCOCC1 | / | / | / | / | 0 | -3
Cc1c(NC(=O)/C(C#N)=C/c2ccc(-c3cccc(Cl)c3)o2)c(=O)n(-c2ccccc2)n1C | -30 | 6 | 75* | 6 | 2 | -19
Cc1c(-c2ccc(O)cc2)nc2nc(-c3ccccc3)c(-c3ccccc3)nn12 | 90* | -8 | 27 | 99* | / | /
COc1cc(C(=O)NC(=S)N(CCc2ccccc2)CCc2ccccc2)cc(OC)c1OC | -14 | -13 | 5 | -18 | 6 | 53*
CCCn1c(CN2CCN(c3cccc(Cl)c3)CC2)nc2c1c(=O)n(C)c(=O)n2C | 33* | -3 | 21 | -25 | 2 | 2
COc1cc(/C=N/O)ccc1Oc1ccc([N+](=O)[O-])cc1[N+](=O)[O-] | -18 | -4 | 40 | -24 | 23 | 4
O=C(CSc1nc2ncc(Br)cc2[nH]1)Nc1ccccc1-c1ccccc1 | -2 | -6 | 36 | 17 | 20 | -25
CCN(CC(=O)Nc1ccc(NC(C)=O)cc1)C(=O)/C=C/c1cn(-c2ccccc2)nc1-c1cccs1 | -11 | / | 12 | -10 | 8 | 58*
COc1ccc(C(=O)NC(=S)NNC(=O)c2ccc(NC(C)=O)cc2)cc1Br | -23 | -1 | 11 | -33 | 10 | -7
Cc1ccccc1Nc1nc(N)nc(CSc2nc3ccccc3c(=O)n2C)n1 | -16 | 0 | 2 | -28 | 13 | 59*
COc1ccc(C(=O)NNC(=O)c2ccc3ccccc3c2)cc1 | / | / | / | / | 1 | 8
O=C(NNC(=O)c1ccc([N+](=O)[O-])cc1)c1ccncc1 | 11 | 5 | 70* | 9 | 2 | 1
O=C(N/N=C/c1ccc([N+](=O)[O-])o1)C(O)c1ccccc1 (stereo not given) | -7 | -6 | 36* | -3 | 3 | -11
COc1ccc(CNC(=O)CN(c2ccc(C)cc2)S(=O)(=O)c2c(C)noc2C)cc1 | -20 | 4 | 44* | -5 | 0 | -12
O=C(COC(=O)/C=C/c1ccccc1)Nc1ccc2c(c1)OCCO2 | -12 | / | -1 | -8 | 4 | -3
O=C(CCn1c(=S)oc2ccccc21)N1CCCCC1 | -4 | -5 | 10 | -5 | -1 | 3
O=C(Nc1nccs1)C1CCCN1S(=O)(=O)c1ccc(Cl)cc1 (stereo not given) | -17 | 1 | 23 | 5 | 5 | -10
CN(c1ccc(OCC(=O)OCC(=O)Nc2ccccc2)cc1)S(=O)(=O)c1ccc(F)cc1 | -3 | -9 | 12 | -5 | 21 | 31
COc1cccc2c(=O)n(CC(=O)N3CCCCC3)ccc12 | -10 | -3 | 3 | -5 | 2 | -21
